For data set [1], the system named is MCF7. As to the kind of experiment: Cytotoxicity against human MCF7 cells by MTT assay. The format is functional, cell-based. The gist of the method:
(§1)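 MTT colorimetric assay on human cancer cell lines (leukemia HL-60, lung A549, colon HCT-116, breast MCF-7) obtained from the Korea Cell Line Bank; values reported as IC50.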

Data set [2] relates to HL-60. As to the kind of experiment: Cytotoxicity against human HL60 cells by MTT assay. The format is functional, cell-based. The procedure, abridged:
as §1

Data set [3] relates to HCT-116. As to the kind of experiment: Cytotoxicity against human HCT116 cells by MTT assay. The format is functional, cell-based. The gist of the method: as §1
In data set [4] the test system is A549. The experiment in a line: Cytotoxicity against human A549 cells by MTT assay. In kind it is functional, cell-based. The procedure, abridged:
as §1

Data set [5] has as its system HepG2. The experiment in a line: Inhibition of NF-kappaB-induced COX2 mRNA expression in TNF-alpha-stimulated human HepG2 cells at 1 to 9 uM pretreated for 1 hr by RT-PCR. The format is cell-based. The procedure, abridged:
(§2)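 Hep-G2 cells pretreated with or without compound for 1 h, then exposed to 10 ng/mL TNFα for 6 h. Total mRNA isolated from cell pellets. COX-2 and iNOS transcripts quantified by RT-PCR, with primer specificity checked by gel electrophoresis and melting-curve analysis.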

The nature of data set [6]: Inhibition of TNF-alpha-induced NF-kappaB transcriptional activity in human HepG2 cells pretreated for 1 hr by luciferase reporter gene assay. The format is cell-based. The procedure, abridged: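 Hep-G2 cells seeded at 2 × 10^5 per well, grown 24 h, then transfected (Lipofectamine LTX) with a firefly luciferase reporter under a minimal CMV promoter with tandem NF-κB response elements. Cells pretreated 1 h with vehicle (DMSO) or compound (0.1, 1, 10 µM), then 10 ng/mL TNFα for 1 h. Lysates read for luminescence. Unstimulated cells as negative control, PDTC 10 µM as positive control. Mean ± SD, n = 6; IC50 derived.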

Data set [7] relates to HepG2. The experiment in a line: Inhibition of NF-kappaB-induced iNOS mRNA expression in TNF-alpha-stimulated human HepG2 cells at 1 to 9 uM pretreated for 1 hr by RT-PCR. In kind it is cell-based. The gist of the method: as §2
The test system of data set [8] is HepG2. As to the kind of experiment: Cytotoxicity against human HepG2 cells at 0.1 to 10 uM. The note with it: hepg2, 10 µM. The format is cell-based. The procedure, abridged: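 Hep-G2 viability measured by MTT assay at the concentrations used in the NF-κB reporter and mRNA experiments.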

Molecules are shown by their SMILES. Active and inactive are the calls of the source. The calls are words filed in the database; no cut-off is given here. Some results are limits rather than exact numbers.

`C/C1=C/[C@]2(O)OC[C@@]3(C)O[C@]32CC[C@](C)(O)/C=C/C[C@@](C)(O)[C@@H](O)CC1`: the outcome in data set [1], in data set [2], in data set [3] and in data set [4] was inactive.
For the compound `C/C1=C\[C@]2(O)OC[C@@]3(C)O[C@]32CC[C@](C)(O)/C=C/C[C@@]2(C)O[C@H]2CC1`, the outcome in data set [1], in data set [2], in data set [3] and in data set [4] was inactive.
With `CC1=C2CC/C(C)=C/CC[C@@]3(C)O[C@H]3CC[C@](C)(O)/C=C/2OC1=O`, the result in data set [1], in data set [2], in data set [3] and in data set [4] was inactive.
`COC(=O)/C1=C\C=C(\C(C)C)CCC2=CCC[C@](C)(OC2=O)[C@@H](OC(C)=O)CC1` [EMBLIDE]: the IC50 was over 40 µM in data set [1], 38.8 µM in data set [2], over 40 µM in data set [3] and over 40 µM in data set [4].
For `C/C1=C\[C@@H]2O[C@@H](O)[C@@]3(C)O[C@@]23CC/C(C)=C/CC[C@@]2(C)O[C@H]2CC1` [LAEVIGATOL A], the inhibition result in data set [5] and in data set [7] was “Dose-dependent effect” in each case. Moreover, the outcome in data set [1], in data set [2], in data set [3] and in data set [4] was inactive. Besides, the IC50 in data set [6] was 9.4 µM. Also, the Activity result in data set [8] is “Non-toxic”.
Take `C=C1CO[C@H]2/C=C(\C)CC[C@@H]3O[C@]3(C)CC/C=C(\C)CC[C@@]12O` [LAEVIGATOL B]: the inhibition entry in data set [5] and in data set [7] was “Dose-dependent effect” throughout. Further, the result in data set [1], in data set [2], in data set [3] and in data set [4] was inactive. Moreover, the half-inhibitory concentration (IC50) in data set [6] worked out at 9.7 µM. Besides, in data set [8], the Activity entry is “Non-toxic”.
For the compound `COC(=O)[C@@]12CC(=O)[C@@H](C(C)C)CC(=O)[C@@H](C)CCC[C@@H](C)CC(=O)[C@@H]1CC(C)=C1[C@@H]3C[C@@](C)(O)[C@H](CC[C@@H](C)C(=O)CC/C(C)=C/[C@H]12)O3` [METHYL TORTUOATE B], the inhibition result in data set [5] and in data set [7] was “Dose-dependent effect” throughout. Also, the concentration for half-maximal inhibition (IC50) in data set [1] is over 40 µM; in data set [6], 6.7 µM; in data set [2] it was 25.8 µM; in data set [3], 19.7 µM; in data set [4], 24.4 µM. Also, the Activity result in data set [8] is “Non-toxic”.
With `O=C1c2c(O)ccc(O)c2C(=O)c2c(NCCNCCO)ccc(NCCNCCO)c21` [MITOXANTRONE], the half-inhibitory concentration (IC50) in data set [2] worked out at 7.9 µM; in data set [3], 7.2 µM.
As for `COC(=O)[C@]12CC(=O)[C@H](C(C)C)CC(=O)[C@H](C)CCC[C@H](C)CC(=O)[C@H]1CC(C)=C1C[C@H](OC(C)=O)[C@](C)(O)[C@H]3CC[C@@](C)(O)[C@H](CC/C(C)=C/[C@@H]12)O3` [NYALOLIDE], the IC50 was determined as 35.5 µM in data set [1], 28.1 µM in data set [2], 17.5 µM in data set [3] and 28.7 µM in data set [4].
Turning to `CC1=C2CC/C(C)=C/CC[C@]3(C)O[C@H]3CC/C(C)=C/[C@@H]2OC1=O` [SARCOPHINE], the 50% inhibitory concentration (IC50) in data set [1] was over 40 µM; in data set [2] it was 34.7 µM; in data set [3] it was over 40 µM; in data set [4], over 40 µM.
On to `COC(=O)[C@@]12CC(=O)[C@@H](C(C)C)CC(=O)[C@@H](C)CCC[C@@H](C)CC(=O)C1CC(C)=C1C2/C=C(\C)CCC2OC(CC[C@]2(C)OC(C)=O)[C@](C)(O)C[C@H]1O` (stereo partly drawn) [XIMAOLIDE F], for which the inhibition result in data set [5] and in data set [7] was “Dose-dependent effect” in each case. For the same compound, the IC50 is over 40 µM in data set [1]; 6.9 µM in data set [6]; 9 µM in data set [2]; 16.4 µM in data set [3]; 28.4 µM in data set [4]. The Activity result in data set [8] is listed as “Non-toxic”.
